From PubChem
A1 apoptosis 2 – A1 inhibitors via caspase activation, primary screen, cell-based, luminescence, HTS, two replicates | MEF A1-2A-BIM cells, caspase-Glo luminescence, 3 h; percent of clofoctol response, DMSO zero | caspase activation, % (concentration not given with the values) | 24,000 tested, under 10 active; in the data active = caspase activation above about 5.9%
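system = A1-2A-BIM-expressing MEF cells | quantity = 2500 MEF cells/well | dosing = 50 nL compound per well, pinned | schedule = overnight cell settling, then 3 h compound exposure, 37 °C | signal = luminescence from DEVD-luciferin Caspase-Glo reagent, 1:1 in 50 mM HEPES, 1 h RT | read-out = Caspase-3/7 activation, seen as rise in luminescence signal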
T cruzi HTS – inhibitors of intracellular Trypanosoma cruzi, primary screen, cell-based, plate reader, single point, set 2; intracellular Trypanosoma cruzi in host cells; activity score (inhibition), % at 5.01 µM; 4.9% of 22,000 active; AID 651903, 2012; in the data active = activity score above about 55%;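 also: parasites and compound incubated about four days before reading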
INS-1E ATP HTS – protection of INS-1E cells from cytokine death, primary screen, ATP luminescence, single point. INS-1E cytokine-induced death, 48 h; normalised: neutral wells 0, positive control 100. protection from cytokine-induced ATP loss, % at 10 µM. 0.1% of 20,000 active;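 active = mean replicate protection from cytokine-induced ATP loss at least 50% and at least 75% of replicates each reaching 50%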
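Material: INS-1E rat cells; Quantity: 8000 cells/well; Buffer or medium: phenol-red-free RPMI with 5% fetal bovine serum; Probe or stimulus: cytokine cocktail of IFN-γ, TNF-α and IL-1β; Compound dosing: single test concentration per compound, delivered by pin transfer; Incubation: 48 h co-treatment, 10 min post-lysis read; Signal: CellTiter-Glo luminescence.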
Each line names hits and unclear results; the compound was inactive in the other large screens. Only a selection was taken, and hits are over-represented in it overall.

CN(CCO)c1ccc(/C=N/NC(=O)c2ccccc2O)cc1	none
C[C@H]1CN([C@@H](C)CO)C(=O)c2cc(N(C)C)ccc2O[C@H]1CN(C)Cc1ccc(-c2ccccc2)cc1	none (no result: A1 apoptosis 2)
Cc1ccsc1/C=N\NC(=O)CCCCCC(=O)NO	INS-1E ATP HTS 118 (no result: A1 apoptosis 2)
COc1cccc(S(=O)(=O)N(C)C[C@@H]2Oc3ncc(C#Cc4cccc(F)c4)cc3C(=O)N([C@H](C)CO)C[C@@H]2C)c1	T cruzi HTS 65 (no result: A1 apoptosis 2, INS-1E ATP HTS)
O=C1c2ccccc2C(=O)N1[C@@H]1CCN(Cc2cccc(OCCO)c2)C1	none (no result: T cruzi HTS, INS-1E ATP HTS)
C[C@@H]1CCCCO[C@H](CN(C)Cc2ccc(C(F)(F)F)cc2)[C@H](C)CN([C@H](C)CO)C(=O)c2cc(NC(=O)Nc3cccc4ccccc34)ccc2O1	none (no result: T cruzi HTS, INS-1E ATP HTS)
COc1ccc(NC(=O)Nc2ccc3c(c2)C(=O)N([C@@H](C)CO)C[C@@H](C)[C@H](CN(C)Cc2ccc(C(F)(F)F)cc2)OCCCC[C@@H](C)O3)cc1	none (no result: T cruzi HTS, INS-1E ATP HTS)
C[C@H]1CN([C@@H](C)CO)C(=O)c2cccc(NC(=O)CCCCCC(=O)Nc3ccccc3N)c2O[C@H]1CN(C)CC1CCCCC1	none
C[C@@H]1CN([C@H](C)CO)C(=O)Cc2cc(NC(=O)Cc3cn(C)c4ccccc34)ccc2O[C@H]1CN(C)Cc1ccc(Oc2ccccc2)cc1	T cruzi HTS 77.7 (no result: A1 apoptosis 2)
COc1ccc(S(=O)(=O)N(C)C[C@@H]2Oc3ncc(C#Cc4cccc(F)c4)cc3C(=O)N([C@H](C)CO)C[C@@H]2C)cc1	none (no result: A1 apoptosis 2, INS-1E ATP HTS)
O=C(CCCCCCC(=O)N/N=C/c1ccccc1)NO	none (no result: T cruzi HTS, INS-1E ATP HTS)
C[C@H]1CN([C@@H](C)CO)C(=O)Cc2cc(NS(=O)(=O)c3ccccc3)ccc2O[C@H]1CN(C)C(=O)Nc1ccccc1	none
C[C@@H]1CN([C@H](C)CO)C(=O)c2cccc(NC(=O)c3nc4ccccc4s3)c2O[C@H]1CN(C)Cc1ccc2c(c1)OCO2	none
C[C@H]1CN([C@@H](C)CO)C(=O)Cc2cc(NC(=O)NC3CCCCC3)ccc2O[C@@H]1CN(C)S(=O)(=O)c1cccs1	none
C[C@@H]1CN([C@H](C)CO)C(=O)Cc2cc(NC(=O)Nc3ccc(C(F)(F)F)cc3)ccc2O[C@@H]1CN(C)S(=O)(=O)c1cccs1	T cruzi HTS 66 (no result: A1 apoptosis 2)
C[C@@H]1CN([C@@H](C)CO)C(=O)c2cccc(NC(=O)Nc3ccc4c(c3)OCO4)c2O[C@@H]1CN(C)Cc1ccc(C(=O)Nc2ccccc2N)cc1	none
C[C@@H]1CN([C@H](C)CO)C(=O)Cc2cc(NS(=O)(=O)c3ccccc3)ccc2O[C@H]1CN(C)Cc1ccc(C(F)(F)F)cc1	none
COc1ccc(CCNC(=O)[C@@H]2c3ccccc3C(=O)N(Cc3ccccc3OC)[C@H]2c2ccc(CO)cc2)cc1	none (no result: T cruzi HTS, INS-1E ATP HTS)
Cc1ccc(S(=O)(=O)N(C)C[C@H]2Oc3c(NC(=O)Nc4cccc5ccccc45)cccc3C(=O)N([C@H](C)CO)C[C@H]2C)cc1	none
C[C@H]1CN([C@@H](C)CO)C(=O)Cc2cc(NS(=O)(=O)c3ccc(Cl)cc3)ccc2O[C@H]1CN(C)Cc1ccc(C(=O)Nc2ccccc2N)cc1	T cruzi HTS 66
C[C@@H]1CN([C@H](C)CO)C(=O)c2cc(NC(=O)Nc3cccc4ccccc34)ccc2O[C@@H]1CN(C)Cc1ccc2c(c1)OCO2	none
C[C@@H]1CCCCO[C@H](CN(C)Cc2ccc(Cl)c(Cl)c2)[C@@H](C)CN([C@H](C)CO)C(=O)c2cc(NC(=O)Nc3ccccc3)ccc2O1	T cruzi HTS 76
C[C@H]1CN([C@@H](C)CO)C(=O)Cc2cc(NC(=O)Cc3cn(C)c4ccccc34)ccc2O[C@H]1CN(C)Cc1ccc(Oc2ccccc2)cc1	T cruzi HTS 58.8
C[C@@H]1CN([C@H](C)CO)C(=O)Cc2cc(NC(=O)Cc3cn(C)c4ccccc34)ccc2O[C@@H]1CN(C)Cc1ccc(C(=O)Nc2ccccc2N)cc1	T cruzi HTS 72
C[C@H](CO)N1C[C@H](C)[C@@H](CN(C)Cc2ccc(Oc3ccccc3)cc2)Oc2ccc(NC(=O)Cc3cn(C)c4ccccc34)cc2CC1=O	none (no result: T cruzi HTS, INS-1E ATP HTS)
C[C@H](CO)N1C[C@H](C)[C@H](CN(C)S(=O)(=O)c2ccc(Cl)cc2)Oc2ccc(NS(=O)(=O)c3ccc(Cl)cc3)cc2C1=O	T cruzi HTS 64 (no result: INS-1E ATP HTS)
C[C@@H]1CN([C@@H](C)CO)C(=O)c2cc(NC(=O)Nc3cccc4ccccc34)ccc2O[C@@H]1CN(C)Cc1ccc2c(c1)OCO2	T cruzi HTS 55.6 (no result: A1 apoptosis 2)
O=C(NO)c1cccc(C(=O)N/N=C/c2ccc(-n3ccnc3)cc2)c1	none
COc1ccc([Si](C)(C)[C@H]2[C@H](CCn3cc([C@H](O)c4ccccc4)nn3)O[C@@]3(C(=O)N(Cc4ccc(N5CCOC5=O)cc4)c4ccccc43)[C@@H]2C)cc1	none (no result: T cruzi HTS, INS-1E ATP HTS)
C[C@H](CO)N1C[C@H](C)[C@H](CN(C)S(=O)(=O)c2cccs2)Oc2ncc(C#Cc3cccc(F)c3)cc2C1=O	T cruzi HTS 71 (no result: A1 apoptosis 2, INS-1E ATP HTS)
C[C@H]1CN([C@@H](C)CO)C(=O)Cc2cc(NC(=O)Cc3cn(C)c4ccccc34)ccc2O[C@H]1CN(C)Cc1ccc(C(F)(F)F)cc1	T cruzi HTS 75
C[C@H](CO)N1C[C@H](C)[C@@H](CN(C)CC2CC2)OCCCC[C@H](C)Oc2ccc(NC(=O)Nc3cccc4ccccc34)cc2C1=O	none (no result: T cruzi HTS, INS-1E ATP HTS)
C[C@@H]1CN([C@@H](C)CO)C(=O)Cc2cc(NC(=O)Nc3cccc4ccccc34)ccc2O[C@@H]1CN(C)Cc1ccccc1	T cruzi HTS 67 (no result: A1 apoptosis 2)
CC(C)(C)OC(=O)NC/C=N/NC(=O)CCCCC(=O)NO	none
COC(=O)CCCCCCC(=O)N/N=C/c1cc(OC)ccc1Br	none (no result: A1 apoptosis 2)
COC(=O)CCCCCCC(=O)N/N=C/c1ccccc1Cl	none (no result: A1 apoptosis 2)
COc1ccc(CN(C)C[C@H]2Oc3ccc(NC(=O)Cc4cn(C)c5ccccc45)cc3CC(=O)N([C@@H](C)CO)C[C@@H]2C)cc1	T cruzi HTS 61.3
C[C@@H]1CN([C@H](C)CO)C(=O)c2cccc(NC(=O)c3nc4ccccc4s3)c2O[C@@H]1CN(C)Cc1ccc2c(c1)OCO2	none
C[C@@H]1CN([C@@H](C)CO)C(=O)c2cccc(NC(=O)c3ccncc3)c2O[C@H]1CN(C)Cc1ccccc1	T cruzi HTS 79 (no result: A1 apoptosis 2)
CCOc1cc(OCC)cc(C(=O)N[C@@H](Cc2ccc(N=[N+]=[N-])cc2)C(=O)OC)c1	none (no result: T cruzi HTS, INS-1E ATP HTS)
